Test results published in ChEMBL document CHEMBL2163307, “Antibiotic optimization and chemical structure stabilization of thiomuracin A” (J Med Chem, 2012).
≈ marks a conversion by molar mass, not a printed value. Calls of active or inactive are those of the source. No cut-off for these calls is given here.

How the values were obtained:
Enterococcus faecalis [1] = assay: Antibacterial activity against Enterococcus faecalis ATCC 29212 by broth microdilution method; format: functional
Method in brief: (§1)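 MIC by CLSI broth microdilution (M07-A8 for aerobes; M11-A7 for anaerobes).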

Enterococcus faecium = assay: Antibacterial activity against Enterococcus faecium 7130724 by broth microdilution method; format: functional; method in brief: as §1
Staphylococcus aureus [2] = assay: Antibacterial activity against methicillin-resistant Staphylococcus aureus isolate AKH Vienna A4.018 by broth microdilution method; format: functional
Method in brief: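 Broth microdilution MIC following CLSI M07-A8 (2009) and M11-A7 guidelines.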

Streptococcus pyogenes = assay: Antibacterial activity against Streptococcus pyogenes ATCC BAA-595 by broth microdilution method; format: functional; method in brief: as §1
[3] = Antibacterial activity against Clostridium difficile ATCC 43255 by broth microdilution method; format: functional; conditions: Clostridioides difficile; method in brief: as §1
Escherichia coli = assay: Inhibition of elongation factor Tu-mediated protein synthesis in Escherichia coli S30 extract after 2 hrs by luciferase reporter gene assay
Method in brief: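 Coupled transcription/translation in E. coli S30 extract with pBESTluc template DNA, methionine-minus and cysteine-minus amino acid mixes, and S30 premix; test agent added as 40× stock in 20 μL reactions. Incubated 2 h at 37 °C; luciferase formed was read by luminescence after adding an equal volume of SteadyGlo reagent. Kirromycin and puromycin were positive controls; ampicillin was the negative control.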

[4] = Solubility of the compound in DMSO solution; format: physicochemical
[5] = Solubility of the compound in DMF solution; format: physicochemical
[6] = Chemical stability of the compound in HCl at room temperature; format: physicochemical; conditions: buffer
[7] = Chemical stability of the compound in MeOH at room temperature; format: physicochemical
[8] = Chemical stability of the compound in water at room temperature; format: physicochemical; conditions: buffer
[9] = Chemical stability of the compound in HCl at 50 degC; format: physicochemical; conditions: buffer
[10] = Chemical stability of the compound in MeOH at 50 degC; format: physicochemical
[11] = Chemical stability of the compound in water at 50 degC; format: physicochemical; conditions: buffer
Enterococcus faecalis [12] = assay: Antibacterial activity against Enterococcus faecalis isolate NB04025 infected in iv dosed CD1 mouse assessed as protection from lethal infection after 5 days; format: functional; conditions: for ED50: 120 h
Method in brief: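 Female CD1 mice (21−25 g) infected ip with 1 × 10^8 CFU/mouse in 50% sterile rat fecal extract (10−100× minimal lethal dose). Single iv tail-vein bolus immediately after inoculation, several dose levels, six mice per group. Observed 5 days with implanted temperature transponders; moribund mice euthanized. ED50 with 95% CI from day-5 survival by probit analysis.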

Staphylococcus aureus [13] = assay: Antibacterial activity against Staphylococcus aureus ATCC 49951 infected in iv dosed CD1 mouse assessed as protection from lethal infection administered 1 hr and 5 hrs post-infection measured after 5 days; format: functional; conditions: for ED50: ATCC 49951, iv
Method in brief: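 Female CD1 mice (21−25 g) infected ip with 1 × 10^8 CFU/mouse in 0.9% NaCl (10−100× minimal lethal dose). iv tail-vein bolus at 1 and 5 h post-inoculation, several dose levels, six mice per group. Watched 5 days with body temperature monitoring; moribund animals euthanized. ED50 with 95% CI from day-5 survival by probit analysis.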

[14] = Clearance in Sprague-Dawley rat at 1 mg/kg, iv; format: ADME, organism-based; design: dose 1 mg/kg, route intravenous; conditions: in vivo
Method in brief: (§2)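 Intravenous PK (N = 2) in male Sprague−Dawley rats (220−270 g, about 6−10 weeks old) with dual jugular vein cannulas. Rats were fasted overnight before dosing and for 8 h after. Blood was collected into K2EDTA tubes and plasma was assayed by LC-MS/MS.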

[15] = Volume of distribution at steady state in Sprague-Dawley rat at 1 mg/kg, iv; format: ADME, organism-based; design: dose 1 mg/kg, route intravenous; conditions: in vivo, read-out: Vdss; method in brief: as §2
[16] = Half life in Sprague-Dawley rat at 1 mg/kg, iv; format: ADME, organism-based; design: dose 1 mg/kg, route intravenous; conditions: in vivo; method in brief: as §2
Enterococcus faecalis [17] = assay: Ratio of daptomycin ED50 to compound ED50 for Enterococcus faecalis isolate NB04025 infected in iv dosed CD1 mouse; format: functional
Method in brief: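 Female CD1 mice (21−25 g) infected intraperitoneally with 1 × 10^8 CFU/mouse E. faecalis in 50% sterile rat fecal extract. Single iv tail-vein bolus given immediately after inoculation, at several dose levels, to groups of six mice. Vehicle was 5% DMA, 30% PEG400, 10% cremophor EL, 5% 0.1 N NaOH and 50% pH 7.4 buffer; daptomycin was given in saline. Survival followed 5 days; ED50 with 95% CI by probit analysis of day-5 survival.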

Enterococcus faecalis [18] = assay: Antibacterial activity against Enterococcus faecalis isolate NB04025; format: functional
Staphylococcus aureus [19] = assay: Antibacterial activity against Staphylococcus aureus ATCC 49951; format: functional
[20] = AUC in Sprague-Dawley rat at 1 mg/kg, iv; format: ADME, organism-based; design: dose 1 mg/kg, route intravenous; conditions: plasma; method in brief: as §2

Compound: C=C(NC(=O)c1csc(-c2ccc3c(n2)-c2csc(n2)-c2csc(n2)[C@H]([C@@H](C)[C@@H]2CO2)NC(=O)[C@H](Cc2ccc(O)cc2)NC(=O)c2csc(n2)[C@H]([C@H](O)c2ccccc2)NC(=O)c2nc(sc2C)[C@H](CC(N)=O)NC(=O)c2csc-3n2)n1)C(=O)NC(=C)C(=O)OC
- MIC (Enterococcus faecalis [1]): 8 µg/mL (≈ 5.91 µM)
- MIC (Enterococcus faecium): 8 µg/mL (≈ 5.91 µM)
- MIC (Staphylococcus aureus [2]): > 32 µg/mL
- MIC (Streptococcus pyogenes): > 32 µg/mL
- MIC [3]: 1 µg/mL (≈ 0.739 µM)
- inhibition (Escherichia coli): inactive

Compound: C=C(NC(=O)C(=C)NC(=O)c1csc(-c2ccc3c(n2)-c2csc(n2)-c2csc(n2)[C@H]([C@@H](C)[C@@H]2CO2)NC(=O)[C@H](Cc2ccc(O)cc2)NC(=O)c2csc(n2)[C@H]([C@H](O)c2ccccc2)NC(=O)c2nc(sc2C)[C@H](CC(N)=O)NC(=O)c2csc-3n2)n1)C(=O)O [THIOMURACIN A]
- solubility [4]: soluble
- solubility [5]: soluble
- MIC (Enterococcus faecalis [1]): 0.5 µg/mL (≈ 0.373 µM)
- MIC (Enterococcus faecium): 0.5 µg/mL (≈ 0.373 µM)
- MIC (Staphylococcus aureus [2]): 0.5 µg/mL (≈ 0.373 µM)
- MIC (Streptococcus pyogenes): 0.5 µg/mL (≈ 0.373 µM)
- MIC [3]: 0.03 µg/mL (≈ 0.0224 µM)
- Stability [6]: Stable
- Stability [7]: Stable
- Stability [8]: Stable
- Stability [9]: Unstable
- Stability [10]: Unstable
- Stability [11]: Unstable

Compound: Cc1sc2nc1C(=O)N[C@@H]([C@H](O)c1ccccc1)c1nc(cs1)C(=O)N[C@@H](Cc1ccc(O)cc1)C(=O)N[C@@H]([C@@H](C)[C@@H]1CO1)c1nc(cs1)-c1nc(cs1)-c1nc(-c3nc(C(N)=O)cs3)ccc1-c1nc(cs1)C(=O)N[C@H]2CC(N)=O
- MIC (Enterococcus faecalis [1]): 0.25 µg/mL (≈ 0.208 µM)
- MIC (Enterococcus faecium): 0.125 µg/mL (≈ 0.104 µM)
- MIC (Staphylococcus aureus [2]): 0.5 µg/mL (≈ 0.417 µM)
- MIC (Streptococcus pyogenes): 2 µg/mL (≈ 1.67 µM)
- MIC [3]: 0.003 µg/mL (≈ 0.0025 µM)

Compound: Cc1sc2nc1C(=O)NCc1nc(cs1)C(=O)N[C@@H](Cc1ccc(O)cc1)C(=O)N1C[C@H](O)[C@H](C)[C@H]1c1nc(cs1)-c1nc(cs1)-c1nc(-c3nc(C(N)=O)cs3)ccc1-c1nc(cs1)C(=O)N[C@H]2CC(N)=O
- MIC (Enterococcus faecalis [1]): 4 µg/mL (≈ 3.66 µM)
- MIC (Enterococcus faecium): 4 µg/mL (≈ 3.66 µM)
- MIC (Staphylococcus aureus [2]): 2 µg/mL (≈ 1.83 µM)
- MIC (Streptococcus pyogenes): > 32 µg/mL

Compound: Cc1sc2nc1C(=O)N[C@@H]([C@H](O)c1ccccc1)c1nc(cs1)C(=O)N[C@@H](Cc1ccc(O)cc1)C(=O)N[C@@H]([C@@H](C)[C@@H](O)CCl)c1nc(cs1)-c1nc(cs1)-c1nc(-c3nc(C(N)=O)cs3)ccc1-c1nc(cs1)C(=O)N[C@H]2CC(N)=O
- MIC (Enterococcus faecalis [1]): 0.25 µg/mL (≈ 0.202 µM)
- MIC (Enterococcus faecium): 0.5 µg/mL (≈ 0.404 µM)
- MIC (Staphylococcus aureus [2]): 0.5 µg/mL (≈ 0.404 µM)
- MIC (Streptococcus pyogenes): 2 µg/mL (≈ 1.62 µM)
- MIC [3]: 0.25 µg/mL (≈ 0.202 µM)

Compound: C=C(NC(=O)c1csc(-c2ccc3c(n2)-c2csc(n2)-c2csc(n2)[C@H]([C@@H](C)[C@@H]2CO2)NC(=O)[C@H](Cc2ccc(OC)cc2)NC(=O)c2csc(n2)[C@H]([C@H](O)c2ccccc2)NC(=O)c2nc(sc2C)[C@H](CC(N)=O)NC(=O)c2csc-3n2)n1)C(=O)NC(=C)C(=O)OC
- MIC (Enterococcus faecalis [1]): 8 µg/mL (≈ 5.85 µM)
- MIC (Enterococcus faecium): 8 µg/mL (≈ 5.85 µM)
- MIC (Staphylococcus aureus [2]): > 32 µg/mL
- MIC (Streptococcus pyogenes): > 32 µg/mL
- MIC [3]: 1 µg/mL (≈ 0.731 µM)
- inhibition (Escherichia coli): inactive

Compound: CCCCCCCCCC(=O)N[C@@H](Cc1c[nH]c2ccccc12)C(=O)N[C@H](CC(N)=O)C(=O)N[C@@H](CC(=O)O)C(=O)N[C@@H]1C(=O)NCC(=O)N[C@@H](CCCN)C(=O)N[C@@H](CC(=O)O)C(=O)N[C@H](C)C(=O)N[C@@H](CC(=O)O)C(=O)NCC(=O)N[C@H](CO)C(=O)N[C@@H]([C@H](C)CC(=O)O)C(=O)N[C@@H](CC(=O)c2ccccc2N)C(=O)O[C@@H]1C
- Activity (Enterococcus faecalis [12]): Dose-dependent effect
- ED50 (Enterococcus faecalis [12]): 3 mg/kg
- Activity (Staphylococcus aureus [13]): Dose-dependent effect
- ED50 (Staphylococcus aureus [13]): 0.3 mg/kg

Compound: C=C(NC(=O)c1csc(-c2ccc3c(n2)-c2csc(n2)-c2csc(n2)[C@H]([C@@H](C)[C@@H]2CO2)NC(=O)[C@H](Cc2ccc(OC(C)=O)cc2)NC(=O)c2csc(n2)[C@H]([C@H](OC(C)=O)c2ccccc2)NC(=O)c2nc(sc2C)[C@H](CC(N)=O)NC(=O)c2csc-3n2)n1)C(=O)NC(=C)C(=O)OC
- MIC (Enterococcus faecalis [1]): 32 µg/mL (≈ 22.3 µM)
- MIC (Enterococcus faecium): 32 µg/mL (≈ 22.3 µM)
- MIC (Staphylococcus aureus [2]): > 32 µg/mL
- MIC (Streptococcus pyogenes): > 32 µg/mL
- MIC [3]: > 4 µg/mL
- inhibition (Escherichia coli): inactive

Compound: Cc1sc2nc1C(=O)N[C@@H]([C@H](O)c1ccccc1)c1nc(cs1)C(=O)N[C@@H](Cc1ccc(O)cc1)C(=O)N1C[C@H](O)[C@H](C)[C@H]1c1nc(cs1)-c1nc(cs1)-c1nc(-c3nc(C(N)=O)cs3)ccc1-c1nc(cs1)C(=O)N[C@H]2CC(N)=O
- MIC (Enterococcus faecalis [1]): 0.25 µg/mL (≈ 0.208 µM)
- MIC (Enterococcus faecium): 0.5 µg/mL (≈ 0.417 µM)
- MIC (Staphylococcus aureus [2]): 0.25 µg/mL (≈ 0.208 µM)
- MIC (Streptococcus pyogenes): 1 µg/mL (≈ 0.833 µM)
- MIC [3]: < 0.008 µg/mL
- clearance [14]: 10.1 mL/min/kg
- Vd [15]: 0.134 L/kg
- half-life [16]: 3.4 h
- Activity (Enterococcus faecalis [12]): Dose-dependent effect
- ED50 (Enterococcus faecalis [12]): 1.5 mg/kg
- Activity (Staphylococcus aureus [13]): Dose-dependent effect
- ED50 (Staphylococcus aureus [13]): 8 mg/kg
- Ratio ED50 (Enterococcus faecalis [17]): 2
- MIC (Enterococcus faecalis [18]): 0.125 µg/mL (≈ 0.104 µM)
- MIC (Staphylococcus aureus [19]): 1 µg/mL (≈ 0.833 µM)
- AUC [20]: 1.35 µM·h

Compound: Cc1sc2nc1C(=O)N[C@@H]([C@H](O)c1ccccc1)c1nc(cs1)C(=O)N[C@@H](Cc1ccc(O)cc1)C(=O)N[C@@H]([C@@H](C)[C@@H](O)CN)c1nc(cs1)-c1nc(cs1)-c1nc(-c3nc(C(N)=O)cs3)ccc1-c1nc(cs1)C(=O)N[C@H]2CC(N)=O
- MIC (Enterococcus faecalis [1]): 1 µg/mL (≈ 0.821 µM)
- MIC (Enterococcus faecium): 1 µg/mL (≈ 0.821 µM)
- MIC (Staphylococcus aureus [2]): 2 µg/mL (≈ 1.64 µM)
- MIC (Streptococcus pyogenes): > 32 µg/mL
- MIC [3]: 1 µg/mL (≈ 0.821 µM)

Compound: Cc1sc2nc1C(=O)N[C@@H]([C@H](O)c1ccccc1)c1nc(cs1)C(=O)N[C@@H](Cc1ccc(O)cc1)C(=O)N[C@@H]([C@@H](C)[C@@H](O)CO)c1nc(cs1)-c1nc(cs1)-c1nc(-c3nc(C(N)=O)cs3)ccc1-c1nc(cs1)C(=O)N[C@H]2CC(N)=O
- MIC (Enterococcus faecalis [1]): > 32 µg/mL
- MIC (Enterococcus faecium): > 32 µg/mL
- MIC (Staphylococcus aureus [2]): > 32 µg/mL
- MIC (Streptococcus pyogenes): > 32 µg/mL
- MIC [3]: 2 µg/mL (≈ 1.64 µM)
